The nature of experiment [1]: Inhibition of chymotrypsin-like activity of 20S proteasome from human erythrocyte. Put shortly:
(§1)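 Substrates were Suc-Leu-Leu-Val-Tyr-AMC (chymotrypsin-like), Ac-Arg-Leu-Arg-AMC (trypsin-like) and Z-Leu-Leu-Glu-βNA (PGPH). Hydrolysis was read by fluorescence at ex 355 / em 460 nm against DMSO solvent controls.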

The nature of experiment [2]: Inhibition of trypsin-like activity of 20S proteasome from human erythrocyte. Put shortly: as §1
The nature of experiment [3]: Inhibition of peptidylglutamyl peptide hydrolyzing-like activity of 20S proteasome from human erythrocyte. Put shortly:
as §1

Experiment [4] relates to J558L. Description: Cytotoxicity against mouse J558L cells after 24 hrs by MTT assay. Format: functional, cell-based. Put shortly: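 Murine J558L myeloma cells grown in RPMI-1640 with 10% heat-inactivated FCS, antibiotics, 2-mercaptoethanol and 2 mM L-glutamine. Cells were seeded at 3 × 10³ per well and compounds were added the next day. MTT at 1 mg/mL was present for the last 4 h. Cells were lysed in SDS/DMF buffer at pH 4.7 overnight and read at 570 nm. Viability is (A_e − A_b)×100/(A_c − A_b), relative to medium-only cultures.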
In general terms: Tetrazolium assays rely on reduction of a dye to a coloured formazan, in cell work by metabolically active cells.

Experiment [5] relates to EMT6. Description: Cytotoxicity against mouse EMT6 cells after 24 hrs by crystal violet staining.
Experiment [6] concerns EMT6. Kind of experiment: Inhibition of proteasome in mouse EMT6 cell lysate assessed as cleavage of Suc-leu-leu-val-Tyr-AMC at 100 nM after 15 mins. Also noted: scale not given: the % may be the effect or the level left.
Experiment [7] has as its system EMT6. Kind of experiment: Inhibition of proteasome in mouse EMT6 cell lysate assessed as cleavage of Suc-leu-leu-val-Tyr-AMC at 100 nM after 30 mins. Further details: scale not given: the % may be the effect or the level left.
In experiment [8] the test system is EMT6. Kind of experiment: Inhibition of proteasome in mouse EMT6 cell lysate assessed as cleavage of Suc-leu-leu-val-Tyr-AMC at 100 nM after 60 mins. Also noted: scale not given: the % may be the effect or the level left.
In experiment [9] the test system is J558L. Description: Inhibition of proteasome in mouse J558L cell lysate assessed as cleavage of Suc-leu-leu-val-Tyr-AMC at 100 nM after 30 mins. Further details: scale not given: the % may be the effect or the level left.
The subject of experiment [10] is J558L. Kind of experiment: Inhibition of proteasome in mouse J558L cell lysate assessed as cleavage of Suc-leu-leu-val-Tyr-AMC at 100 nM after 60 mins. Further details: scale not given: the % may be the effect or the level left.
The subject of experiment [11] is J558L. Description: Inhibition of proteasome in mouse J558L cell lysate assessed as cleavage of Suc-leu-leu-val-Tyr-AMC at 100 nM after 15 mins. Also noted: scale not given: the % may be the effect or the level left.
The test system of experiment [12] is EMT6. Kind of experiment: Inhibition of proteasome in mouse EMT6 cell lysate assessed as cleavage of Suc-leu-leu-val-Tyr-AMC at 1000 nM after 15 mins. Also noted: scale not given: the % may be the effect or the level left.
Experiment [13] concerns EMT6. Kind of experiment: Inhibition of proteasome in mouse EMT6 cell lysate assessed as cleavage of Suc-leu-leu-val-Tyr-AMC at 1000 nM after 30 mins. Also noted: scale not given: the % may be the effect or the level left.
For experiment [14], the system named is EMT6. Description: Inhibition of proteasome in mouse EMT6 cell lysate assessed as cleavage of Suc-leu-leu-val-Tyr-AMC at 1000 nM after 60 mins. Further details: scale not given: the % may be the effect or the level left.
The test system of experiment [15] is J558L. Kind of experiment: Inhibition of proteasome in mouse J558L cell lysate assessed as cleavage of Suc-leu-leu-val-Tyr-AMC at 1000 nM after 15 mins. Further details: scale not given: the % may be the effect or the level left.
In experiment [16] the test system is J558L. Kind of experiment: Inhibition of proteasome in mouse J558L cell lysate assessed as cleavage of Suc-leu-leu-val-Tyr-AMC at 1000 nM after 30 mins. Also noted: scale not given: the % may be the effect or the level left.
The test system of experiment [17] is J558L. Description: Inhibition of proteasome in mouse J558L cell lysate assessed as cleavage of Suc-leu-leu-val-Tyr-AMC at 1000 nM after 60 mins. Further details: scale not given: the % may be the effect or the level left.
A short description of experiment [18]: Inhibition of 20S proteasome from human erythrocyte. Put shortly:
as §1

Active and inactive are the calls of the source. No cut-off for these calls is given here. Square brackets hold non-standard residues; d marks the D form. Peptide text beside a SMILES is read from it. * marks the point of attachment. 1Nal = N[C@@H](Cc1cccc2ccccc12)C(=O)O; 2Nal = N[C@@H](Cc1ccc2ccccc2c1)C(=O)O; Cbz = O=C(OCc1ccccc1)*

This is an account of results in ChEMBL document CHEMBL1156267, “Studies of the synthesis of all stereoisomers of MG-132 proteasome inhibitors in the tumor targeting approach” (J Med Chem, 2010).

A word on the IC50: it is the concentration that gives 50% inhibition. What is called Ki is the equilibrium dissociation constant of an inhibitor or competing ligand from its target.

For `CC(C)C[C@@H](C=O)NC(=O)[C@@H](CC(C)C)NC(=O)[C@H](CC(C)C)NC(=O)OCc1ccccc1`, the IC50 in [1] was determined as 0.22 µM; in experiment [2] it was 34.4 µM; in experiment [3], 2.95 µM. The outcome with J558L [4] and in the experiment on EMT6 [5] was inactive. Also, the Activity in the experiment with EMT6 [6] was determined as 17%; with EMT6 [7], 22%; in the experiment with EMT6 [8], 31%; with J558L [9], 36%; in the experiment on J558L [10] it was 50%; with J558L [11], 25%. Besides, the Activity in the experiment on EMT6 [12] stood at 5%; in the experiment on EMT6 [13], 7%; in the experiment on EMT6 [14], 13%; with J558L [15] it was 11%; in the experiment with J558L [16], 21%; in the experiment on J558L [17], 38%.
With `CC(C)CC(NC(=O)[C@@H](CC(C)C)NC(=O)OCc1ccccc1)C(=O)N[C@H](C=O)CC(C)C` (single isomer, unassigned; (+)) [listing 1 of 2 here], the concentration for half-maximal inhibition (IC50) in experiment [1], in [2] and in experiment [3] was > 100 µM throughout.
With `CC(C)C[C@@H](C=O)NC(=O)[C@H](CC(C)C)NC(=O)[C@H](CC(C)C)NC(=O)OCc1ccccc1` (stereo in doubt; 2), the Activity with EMT6 [6] worked out at 20%; in the experiment on EMT6 [7], 25%; in the experiment with EMT6 [8] it was 35%; in the experiment with J558L [9], 44%; in the experiment with J558L [10], 60%; with J558L [11] it was 32%. In addition, the Activity amounted to 12% with EMT6 [12]; 14% in the experiment with EMT6 [13]; 19% in the experiment on EMT6 [14]; 15% in the experiment on J558L [15]; 25% with J558L [16]; 44% in the experiment with J558L [17].
As to `CC(C)C[C@H](C=O)NC(=O)[C@@H](CC(C)C)NC(=O)[C@@H](CC(C)C)NC(=O)OCc1ccccc1`, the 50% inhibitory concentration (IC50) is 9.81 µM in experiment [1], > 100 µM in experiment [2] and 11.3 µM in experiment [3]. In addition, the Activity in the experiment with EMT6 [6] came to 90%; in the experiment with EMT6 [7], 90%; in the experiment with EMT6 [8], 91%; in the experiment with J558L [9], 89%; in the experiment on J558L [10] it was 89%; with J558L [11], 87%. Besides, the Activity came to 62% with EMT6 [12]; 70% in the experiment with EMT6 [13]; 78% in the experiment with EMT6 [14]; 58% in the experiment with J558L [15]; 66% with J558L [16]; 71% in the experiment on J558L [17].
In [18], `CC(C)C[C@H](NC(=O)[C@H](Cc1ccccc1)NC(=O)c1cnccn1)B(O)O` [BORTEZOMIB] returned a Ki of 0.62 nM.
As for `CC(C)C[C@@H](C=O)NC(=O)[C@H](CC(C)C)NC(=O)[C@H](CC(C)C)NC(=O)OCc1ccccc1` (stereo in doubt) [MG-132], the half-maximal inhibitory concentration (IC50) in experiment [1] was 5.46 µM; in experiment [2], > 100 µM; in [3], > 100 µM.
Turning to `CC(C)CC(NC(=O)[C@H](CC(C)C)NC(=O)OCc1ccccc1)C(=O)N[C@@H](C=O)CC(C)C` (stereo in doubt; (-)) [listing 1 of 2 here], the IC50 in experiment [1] stood at 0.97 µM; in experiment [2], 91.3 µM; in experiment [3] it was 22.8 µM.
As for `CC(C)CC(NC(=O)[C@H](CC(C)C)NC(=O)OCc1ccccc1)C(=O)N[C@@H](C=O)CC(C)C` (stereo in doubt; (+)) [listing 1 of 2 here], the Activity stood at 110% in the experiment with EMT6 [6]; 103% in the experiment on EMT6 [7]; 99% in the experiment on EMT6 [8]; 105% with J558L [9]; 107% in the experiment on J558L [10]; 104% in the experiment with J558L [11]. Besides, the Activity in the experiment on EMT6 [12] turned out to be 118%; in the experiment on EMT6 [13], 111%; with EMT6 [14], 106%; with J558L [15] it was 107%; in the experiment with J558L [16] it was 106%; in the experiment with J558L [17], 106%.
Turning to `CC(C)CC(NC(=O)[C@@H](CC(C)C)NC(=O)OCc1ccccc1)C(=O)N[C@H](C=O)CC(C)C` (single isomer, unassigned; (+)) [listing 2 of 2 here], the Activity with EMT6 [6] came out at 97%; with EMT6 [7] it was 95%; in the experiment with EMT6 [8] it was 95%; in the experiment with J558L [9], 118%; in the experiment with J558L [10], 123%; with J558L [11] it was 115%. Also, the Activity was 104% with EMT6 [12]; 100% in the experiment with EMT6 [13]; 99% in the experiment with EMT6 [14]; 114% with J558L [15]; 117% in the experiment with J558L [16]; 121% in the experiment on J558L [17].
In [18], `CC(C)C[C@@H](C=O)NC(=O)[C@H](Cc1cccc2ccccc12)NC(=O)[C@H](Cc1ccc2ccccc2c1)NC(=O)OCc1ccccc1` (Cbz-[2Nal]-[1Nal]-Leu-aldehyde) yielded a Ki of 0.015 nM.
As for `CC(C)CC(NC(=O)[C@H](CC(C)C)NC(=O)OCc1ccccc1)C(=O)N[C@@H](C=O)CC(C)C` (stereo in doubt; (+)) [listing 2 of 2 here], the IC50 in experiment [1], in [2] and in [3] was > 100 µM throughout.
As for `CC(C)CC(NC(=O)[C@H](CC(C)C)NC(=O)OCc1ccccc1)C(=O)N[C@@H](C=O)CC(C)C` (stereo in doubt; (-)) [listing 2 of 2 here], the Activity with EMT6 [6] stood at 95%; in the experiment on EMT6 [7], 91%; with EMT6 [8] it was 91%; in the experiment on J558L [9], 93%; in the experiment on J558L [10] it was 94%; in the experiment on J558L [11], 92%. Besides, the Activity with EMT6 [12] worked out at 44%; in the experiment with EMT6 [13], 46%; in the experiment with EMT6 [14], 53%; in the experiment on J558L [15], 55%; with J558L [16], 64%; with J558L [17], 77%.
In the case of `CC(C)CC(NC(=O)[C@@H](CC(C)C)NC(=O)OCc1ccccc1)C(=O)N[C@H](C=O)CC(C)C` (stereo in doubt) [listing 1 of 2 here], the Activity in the experiment on EMT6 [6] is 87%; with EMT6 [7], 85%; with EMT6 [8] it was 84%; in the experiment with J558L [9], 77%; with J558L [10] it was 82%; in the experiment on J558L [11] it was 71%. Further, the Activity in the experiment with EMT6 [12] turned out to be 61%; with EMT6 [13], 61%; in the experiment with EMT6 [14], 67%; with J558L [15], 30%; with J558L [16], 40%; with J558L [17], 53%.
Turning to `CC(C)C[C@H](NC(=O)[C@@H](CC(C)C)NC(=O)OCc1ccccc1)C(=O)N[C@@H](C=O)CC(C)C`, the IC50 in experiment [1], in experiment [2] and in experiment [3] was > 100 µM in each case. The Activity in the experiment on J558L [9] came out at 110%; with J558L [10], 112%; in the experiment with J558L [11], 100%; in the experiment on J558L [15] it was 102%; in the experiment on J558L [16], 96%; in the experiment on J558L [17], 99%.
In the case of `CC(C)C[C@@H](C=O)NC(=O)[C@H](CC(C)C)NC(=O)[C@H](CC(C)C)NC(=O)OCc1ccccc1` (stereo in doubt; 2) [MG-132], the IC50 was 0.89 µM in [1], 104 µM in experiment [2] and 5.7 µM in experiment [3]. This molecule also returned an inhibition constant Ki in experiment [18] of 4 nM.
As for `CC(C)CC(NC(=O)[C@@H](CC(C)C)NC(=O)OCc1ccccc1)C(=O)N[C@H](C=O)CC(C)C` (stereo in doubt) [listing 2 of 2 here], the IC50 is 1.79 µM in [1] and 17.2 µM in experiment [3].
For `CC(C)C[C@@H](C=O)NC(=O)[C@H](CC(C)C)NC(=O)[C@H](CC(C)C)NC(=O)OCc1ccccc1` (stereo in doubt), the Activity in the experiment on EMT6 [6] is 71%; in the experiment on EMT6 [7] it was 77%; in the experiment on EMT6 [8] it was 86%; with J558L [9] it was 91%; in the experiment with J558L [10], 95%; in the experiment with J558L [11], 84%. Besides, the Activity with EMT6 [12] was 29%; in the experiment on EMT6 [13], 37%; with EMT6 [14] it was 50%; in the experiment on J558L [15] it was 71%; with J558L [16], 72%; in the experiment on J558L [17], 74%.
